Tests used:
MCF7 = experiment: Cytotoxicity against human MCF7 cells assessed as growth inhibition at 10 uM after 48 hrs by SRB assay; type: functional; conditions: MCF7, 48 h, read-out: GI
Method in brief: (§1)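 Single-dose NCI 60-cell screen at 10 µM with 48 h exposure and sulforhodamine B read-out. Values are percentage growth per cell line. A summary ratio counts cell lines with 0–50% growth over all cell lines tested.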

M14 [1] = experiment: Cytotoxicity against human M14 cells assessed as growth inhibition at 10 uM after 48 hrs by SRB assay; type: functional; conditions: M14, 48 h, read-out: GI; method in brief: as §1
HCT-15 [2] = experiment: Cytotoxicity against human HCT15 cells assessed as growth inhibition at 10 uM after 48 hrs by SRB assay; type: functional; conditions: HCT-15, 48 h, read-out: GI; method in brief: as §1
K562 [3] = experiment: Cytotoxicity against human K562 cells assessed as growth inhibition at 10 uM after 48 hrs by SRB assay; type: functional; conditions: K562, 48 h, read-out: GI; method in brief: as §1
HL-60(TB) [4] = experiment: Cytotoxicity against human HL-60(TB) cells assessed as growth inhibition at 10 uM after 48 hrs by SRB assay; type: functional; conditions: HL-60, 48 h, read-out: GI
Method in brief: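 Single high dose of 10 µM in the NCI 60-cell disease-oriented human tumour panel, with 48 h exposure and sulforhodamine B read-out of percentage growth.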

MDA-MB-435 [5] = experiment: Cytotoxicity against human MDA-MB-435 cells assessed as growth inhibition at 10 uM after 48 hrs by SRB assay; type: functional; conditions: MDA-MB-435, 48 h, read-out: GI; method in brief: as §1
MDA-MB-468 = experiment: Cytotoxicity against human MDA-MB-468 cells assessed as growth inhibition at 10 uM after 48 hrs by SRB assay; type: functional; conditions: MDA-MB-468, 48 h, read-out: GI; method in brief: as §1
SW-620 [6] = experiment: Cytotoxicity against human SW620 cells assessed as growth inhibition at 10 uM after 48 hrs by SRB assay; type: functional; conditions: SW-620, 48 h, read-out: GI; method in brief: as §1
HCC 2998 = experiment: Cytotoxicity against human HCC2998 cells assessed as growth inhibition at 10 uM after 48 hrs by SRB assay; type: functional; conditions: HCC 2998, 48 h, read-out: GI; method in brief: as §1
KM12 [7] = experiment: Cytotoxicity against human KM12 cells assessed as growth inhibition at 10 uM after 48 hrs by SRB assay; type: functional; conditions: KM12, 48 h, read-out: GI; method in brief: as §1
NCI-H522 [8] = experiment: Cytotoxicity against human NCI-H522 cells assessed as growth inhibition at 10 uM after 48 hrs by SRB assay; type: functional; conditions: NCI-H522, 48 h, read-out: GI; method in brief: as §1
SR [9] = experiment: Cytotoxicity against human SR cells assessed as growth inhibition at 10 uM after 48 hrs by SRB assay; type: functional; conditions: read-out: GI; method in brief: as §1
Ovis aries = species on record: Ovis aries; experiment: Inhibition of sheep brain tubulin assembly at 100 uM by DAPI staining-based fluorescence assay
Method in brief: (§2)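 Tubulin from sheep brain, purified by two assembly–disassembly cycles, at about 2–3 mg/mL in 0.1 M MES, 0.5 mM MgCl2, 1 mM EGTA, 1 mM GTP, pH 6.6. Assembly followed by DAPI fluorescence at 37 °C. Single-point inhibition tested at 100 µM. IC50 is the concentration halving the assembly rate relative to no compound, mean of two experiments, with reference inhibitors run the same day.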

[10] = Inhibition of sheep brain tubulin assembly by DAPI staining-based fluorescence assay; parameters: species or system Ovis aries; method in brief: as §2
BT-549 = experiment: Cytotoxicity against human BT549 cells assessed as growth inhibition after 48 hrs by SRB assay; type: functional; conditions: BT-549, 48 h
Method in brief: (§3)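 Run in the NCI 60 human tumour cell line panel. Cells exposed for 48 h, growth read by sulforhodamine B. Compounds were first screened at a single 10 µM dose, and those meeting preset threshold inhibition criteria went on to the 5-dose screen. GI50 is the molar concentration giving 50% growth inhibition.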

MDA-MB-231 = experiment: Cytotoxicity against human MDA-MB-231 cells assessed as growth inhibition after 48 hrs by SRB assay; type: functional; conditions: MDA-MB-231, 48 h; method in brief: as §3
Hs-578T = experiment: Cytotoxicity against human Hs578T cells assessed as growth inhibition after 48 hrs by SRB assay; type: functional; method in brief: as §3
SNB-75 = experiment: Cytotoxicity against human SNB75 cells assessed as growth inhibition after 48 hrs by SRB assay; type: functional; conditions: SNB-75, 48 h; method in brief: as §3
SF-539 = experiment: Cytotoxicity against human SF539 cells assessed as growth inhibition after 48 hrs by SRB assay; type: functional; conditions: SF-539, 48 h; method in brief: as §3
SNB-19 = experiment: Cytotoxicity against human SNB19 cells assessed as growth inhibition after 48 hrs by SRB assay; type: functional; conditions: SNB-19, 48 h; method in brief: as §3
SF-268 = experiment: Cytotoxicity against human SF268 cells assessed as growth inhibition after 48 hrs by SRB assay; type: functional; conditions: SF-268, 48 h; method in brief: as §3
SN12C = experiment: Cytotoxicity against human SN12C cells assessed as growth inhibition after 48 hrs by SRB assay; type: functional; method in brief: as §3
DU-145 = experiment: Cytotoxicity against human DU145 cells assessed as growth inhibition after 48 hrs by SRB assay; type: functional; conditions: DU-145, 48 h; method in brief: as §3
RXF 393 = experiment: Cytotoxicity against human RXF393 cells assessed as growth inhibition after 48 hrs by SRB assay; type: functional; conditions: RXF 393, 48 h; method in brief: as §3
SK-OV-3 = experiment: Cytotoxicity against human SKOV3 cells assessed as growth inhibition after 48 hrs by SRB assay; type: functional; conditions: SK-OV-3, 48 h; method in brief: as §3
ACHN = experiment: Cytotoxicity against human ACHN cells assessed as growth inhibition after 48 hrs by SRB assay; type: functional; method in brief: as §3
NCI/ADR-RES [11] = experiment: Cytotoxicity against human NCI/ADR-RES cells assessed as growth inhibition after 48 hrs by SRB assay; type: functional; method in brief: as §3
Malme-3M = experiment: Cytotoxicity against human MALME-3M cells assessed as growth inhibition after 48 hrs by SRB assay; type: functional; method in brief: as §3
OVCAR-3 = experiment: Cytotoxicity against human OVCAR3 cells assessed as growth inhibition after 48 hrs by SRB assay; type: functional; conditions: OVCAR-3, 48 h; method in brief: as §3
MDA-MB-435 [12] = experiment: Cytotoxicity against human MDA-MB-435 cells assessed as growth inhibition after 48 hrs by SRB assay; type: functional; conditions: MDA-MB-435, 48 h; method in brief: as §3
M14 [13] = experiment: Cytotoxicity against human M14 cells assessed as growth inhibition after 48 hrs by SRB assay; type: functional; conditions: M14, 48 h; method in brief: as §3
KM12 [14] = experiment: Cytotoxicity against human KM12 cells assessed as growth inhibition after 48 hrs by SRB assay; type: functional; conditions: KM12, 48 h; method in brief: as §3
SW-620 [15] = experiment: Cytotoxicity against human SW620 cells assessed as growth inhibition after 48 hrs by SRB assay; type: functional; conditions: SW-620, 48 h; method in brief: as §3
HCT-15 [16] = experiment: Cytotoxicity against human HCT15 cells assessed as growth inhibition after 48 hrs by SRB assay; type: functional; conditions: HCT-15, 48 h; method in brief: as §3
NCI-H460 = experiment: Cytotoxicity against human NCI-H460 cells assessed as growth inhibition after 48 hrs by SRB assay; type: functional; conditions: NCI-H460, 48 h; method in brief: as §3
NCI-H522 [17] = experiment: Cytotoxicity against human NCI-H522 cells assessed as growth inhibition after 48 hrs by SRB assay; type: functional; conditions: NCI-H522, 48 h; method in brief: as §3
NCI-H23 = experiment: Cytotoxicity against human NCI-H23 cells assessed as growth inhibition after 48 hrs by SRB assay; type: functional; conditions: NCI-H23, 48 h; method in brief: as §3
SR [18] = experiment: Cytotoxicity against human SR cells assessed as growth inhibition after 48 hrs by SRB assay; type: functional; method in brief: as §3
HL-60(TB) [19] = experiment: Cytotoxicity against human HL-60(TB) cells assessed as growth inhibition after 48 hrs by SRB assay; type: functional; conditions: HL-60, 48 h
Method in brief: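 NCI 60-human-cancer-cell-line screen; only compounds meeting predetermined threshold inhibition criteria in the single-dose test went on to the 5-dose screen. Cells exposed for 48 h and growth read by sulforhodamine B assay. GI50 is the molar concentration giving 50% growth inhibition of tumour cells.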

K562 [20] = experiment: Cytotoxicity against human K562 cells assessed as growth inhibition after 48 hrs by SRB assay; type: functional; conditions: K562, 48 h; method in brief: as §3
CCRF-CEM = experiment: Cytotoxicity against human CCRF-CEM cells assessed as growth inhibition after 48 hrs by SRB assay; type: functional; method in brief: as §3
PC-3 = experiment: Cytotoxicity against human PC3 cells assessed as growth inhibition after 48 hrs by SRB assay; type: functional; conditions: PC-3, 48 h; method in brief: as §3
NCI/ADR-RES [21] = experiment: Cytotoxicity against human NCI/ADR-RES cells assessed as growth inhibition at 10 uM after 48 hrs by SRB assay; type: functional; conditions: read-out: GI; method in brief: as §1

COc1ccc(C(=O)c2ccc(OC)c(N)c2OC)cc1F
inhibition of growth at 10 µM (MCF7): 52%
inhibition of growth at 10 µM (M14 [1]): 43%
inhibition of growth at 10 µM (HCT-15 [2]): 53%
inhibition of growth at 10 µM (K562 [3]): 71%
inhibition of growth at 10 µM (HL-60(TB) [4]): 49%
inhibition of growth at 10 µM (MDA-MB-435 [5]): 100%
inhibition of growth at 10 µM (MDA-MB-468): 81%
inhibition of growth at 10 µM (SW-620 [6]): 77%
inhibition of growth at 10 µM (HCC 2998): 72%
inhibition of growth at 10 µM (KM12 [7]): 59%
inhibition of growth at 10 µM (NCI-H522 [8]): 45%
inhibition of growth at 10 µM (SR [9]): 61%
inhibition (Ovis aries): 45%

COc1ccc(C(=O)c2cc(OC)c(OC)c(OC)c2N)cc1F
IC50 [10]: 2000 nM

COc1cc([C@@H]2c3cc4c(cc3C[C@H]3COC(=O)[C@@H]32)OCO4)cc(OC)c1OC [DESOXYPODOPHYLLOTOXIN]
IC50 [10]: 1760 nM
inhibition (Ovis aries): 100%

C=C(c1ccc(OC)c(O)c1)c1cc(F)c(F)c(OC)c1F
GI50 (BT-549): 61 nM
GI50 (MDA-MB-231): 94 nM
GI50 (Hs-578T): 52 nM
GI50 (SNB-75): 55 nM
GI50 (SF-539): 31 nM
GI50 (SNB-19): 67 nM
GI50 (SF-268): 75 nM
GI50 (SN12C): 209 nM
GI50 (DU-145): 139 nM
GI50 (RXF 393): 176 nM
GI50 (SK-OV-3): 94 nM
GI50 (ACHN): 67 nM
GI50 (NCI/ADR-RES [11]): 38 nM
GI50 (Malme-3M): 44 nM
GI50 (OVCAR-3): 217 nM
GI50 (MDA-MB-435 [12]): 19 nM
GI50 (M14 [13]): 38 nM
GI50 (KM12 [14]): 47 nM
GI50 (SW-620 [15]): 45 nM
GI50 (HCT-15 [16]): 45 nM
GI50 (NCI-H460): 343 nM
GI50 (NCI-H522 [17]): 25 nM
GI50 (NCI-H23): 385 nM
GI50 (SR [18]): 15 nM
GI50 (HL-60(TB) [19]): 23 nM
GI50 (K562 [20]): 37 nM
GI50 (CCRF-CEM): 37 nM
IC50 [10]: 42200 nM
inhibition (Ovis aries): 77%
GI50 (PC-3): 140 nM

COc1ccc(C(=O)c2cc(F)c(F)c(OC)c2F)c(O)c1O
IC50 [10]: 29200 nM
inhibition (Ovis aries): 93%

COc1ccc(C(=O)c2cc(F)c(F)c(OC)c2F)cc1OC(=O)CCl
inhibition (Ovis aries): 46%

COc1ccc(C(O)c2cc(F)c(F)c(OC)c2F)cc1O (stereo not given)
inhibition of growth at 10 µM (K562 [3]): 41%
inhibition of growth at 10 µM (NCI/ADR-RES [21]): 35%
inhibition of growth at 10 µM (KM12 [7]): 26%
inhibition of growth at 10 µM (NCI-H522 [8]): 53%
inhibition of growth at 10 µM (SR [9]): 33%
inhibition (Ovis aries): 49%

From ChEMBL document CHEMBL2384929, “Synthesis and biological evaluation of fluoro analogues of antimitotic phenstatin” (Bioorg Med Chem, 2013)
